Source: PubChem BioAssay (Broad Institute)
S100A4 MyoIIA: S100A4-myosin IIA interaction inhibition; P26447; S100A4/TAMRA-MyoIIA peptide fluorescence polarization; inhibition, % at 10.7 µM; 360,000 compounds, 0.14% hits;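 active = mean inhibition of at least 70% across replicates, with every replicate also reaching that level; inconclusive = mean inhibition reaches 70% but some replicates fall short; inactive = mean inhibition below 70%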
Target sequence (P26447 whole entry, looked up): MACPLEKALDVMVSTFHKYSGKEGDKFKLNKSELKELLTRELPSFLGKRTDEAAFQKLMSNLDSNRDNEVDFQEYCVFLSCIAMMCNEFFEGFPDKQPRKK
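Test system: S100A4 monomer protein; Medium: HEPES pH 7.2 with CaCl2, KCl, NaCl, DTT, Triton; Probe or stimulus: TAMRA-labelled myosin IIA heavy-chain peptide probe, 5 nM; Doses: one dose per compound; Times: polarization read 5 min after assay mix addition, stable 5–60 min; Benchmarks: neutral control DMSO, positive control TFP.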
SIRT5 block: inhibitors of human sirtuin-5 desuccinylase; 330,000 compounds, 1.1% hits; Purified SirT5, succinyl-peptide AMC, trypsin-coupled fluorescence; Q9NXA8; inhibition, % at 15 µM; AID 652115; in the data active = inhibition above about 15%; inconclusive = no clear call, values can overlap the other calls
Target sequence (Q9NXA8 whole entry, looked up): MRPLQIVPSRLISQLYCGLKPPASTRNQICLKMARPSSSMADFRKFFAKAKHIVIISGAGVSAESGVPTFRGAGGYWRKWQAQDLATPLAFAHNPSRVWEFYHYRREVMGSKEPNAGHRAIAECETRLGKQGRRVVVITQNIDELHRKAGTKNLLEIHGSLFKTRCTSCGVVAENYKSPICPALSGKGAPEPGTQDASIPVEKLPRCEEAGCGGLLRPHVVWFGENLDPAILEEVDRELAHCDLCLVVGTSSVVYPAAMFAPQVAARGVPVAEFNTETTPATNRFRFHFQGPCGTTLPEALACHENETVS
PGC1a acetyl inh: PGC1a acetylation modulation, inhibitor mode | inhibition, % at 15.6 µM | AID 651687 | U2OS PGC1a acetylation, AlphaScreen anti-acetyl-lysine; with virally co-expressed GCN5 acetyltransferase | 350,000 compounds, 0.17% hits;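 active = every replicate shows inhibition of at least 40%; inconclusive = mean inhibition at least 40% but some replicate below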;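 also: 0% = neutral control wells and 100% = positive control wells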
DENV2 CPE rescue: DENV2-induced cell death inhibition; DENV2-infected cells, cytopathic effect rescue, plate reader; CPE inhibition, % at 9.99 µM; 350,000 compounds, 1.7% hits; AID 651640; in the data active = CPE inhibition above about 20%, passing the limit was not always enough; inconclusive = no clear call, values can overlap the other calls; tested in BHK-21 cells;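 also: 0% = median of neutral control wells and 100% = median of positive control wells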
C2C12 statin: suppressors of simvastatin-induced myotoxicity in C2C12 myotubes | rescue of ATP level, % at 7.49 µM | ATP luminescence, 48 h; scaled: DMSO 0, geranylgeraniol control 100 | AID 602340 | 330,000 compounds, 0.78% hits;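 active = mean ATP rescue above about 67%, or every replicate alone reaching that limit, limit read from the data, passing the limit was not always enough; inconclusive = no clear call, values can overlap the other calls; inactive = mean under the limit and some replicate under it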;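 also: myotubes were challenged with 10 µM simvastatin during compound exposure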
* = called active by the depositor; u = inconclusive; x = not tested or not shown. Most compounds without a hit are left out; they make up all but 2.9% or so of the library.

SMILES | S100A4 MyoIIA | SIRT5 block | PGC1a acetyl inh | DENV2 CPE rescue | C2C12 statin
FC(F)(F)c1nc2nncn2c2c1CCCCC2 | x | x | -6.2 | x | 149.0*
O=C(Nc1cccc(S(=O)(=O)N2CCOCC2)c1)C1CC1 | -6.2 | 23.0* | -17.8 | -13.3 | -4.0
C/C=C/c1cnc2c(c1)C(=O)N([C@H](C)CO)C[C@@H](C)[C@H](CN(C)Cc1ccc3c(c1)OCO3)O2 | x | x | -3.5 | x | -1.0
C[C@@H]1CN([C@H](C)CO)S(=O)(=O)c2ccc(C#Cc3ccc(F)cc3)cc2O[C@@H]1CN(C)C(=O)NC1CCCCC1 | -23.3 | 18.7* | 0.3 | 8.3 | 39.6
C[C@H]1CN([C@@H](C)CO)C(=O)Cc2cc(NS(=O)(=O)c3cccs3)ccc2O[C@H]1CN(C)C(=O)Nc1ccc(C(F)(F)F)cc1 | 49.1 | 1.9 | -2.4 | 1.6 | -40.1
COc1ccc(-c2ccc3c(c2)[C@@H]2C[C@H](N(C)C(=O)C(C)(C)C)[C@H]([C@H](C)O)C(=O)N2CC3)cc1 | -5.5 | -3.7 | -11.3 | 129.4* | -0.8
c1ccc(-c2csc3nnc(SCc4ccc5c(c4)OCCO5)n23)cc1 | x | x | -12.5 | x | 157.0*
COCCN(C(=S)Nc1cc(C)cc(C)c1)C(C)c1cccs1 (centres undefined) | 0.0 | -3.1 | x | -3.9 | x
CC(C)NC(=O)Nc1ccc2c(c1)C(=O)N([C@H](C)CO)C[C@H](C)[C@@H](CN(C)Cc1ccc(Cl)c(Cl)c1)O2 | -17.8 | 24.3* | -1.4 | -4.5 | -8.0
COc1ccc(CN(C)C[C@@H]2Oc3ccc(NS(=O)(=O)c4ccccc4)cc3CC(=O)N([C@@H](C)CO)C[C@H]2C)cc1 | -3.8 | -1.3 | 0.9 | 14.9 | x
NC1=C(Br)C(=O)c2ncccc2C1=O | -6.3 | -0.1 | 87.1* | 0.1 | x
CO[C@H]1CN(C)C(=O)c2ccc(NS(=O)(=O)c3ccccc3)cc2OC[C@H](C)N(Cc2cccnc2)C[C@@H]1C | 79.4* | 2.4 | -7.6 | 8.1 | 6.2
Cc1cc2ccccc2n1CCNC(=O)c1ccccc1 | x | x | -1.9 | x | x
O=C(c1ccc(CN2CCOCC2)cc1)N1CCN(c2cccc(Cl)c2)CC1 | x | x | 7.5 | x | 103.3*
CCNC(=O)C[C@@H]1CC[C@H]2[C@@H](COc3ccc(NS(=O)(=O)c4ccccc4C)cc3C(=O)N2C)O1 | 0.0 | 7.4 | 5.2 | -2.7 | -2.9
COCCNC(=O)C[C@@H]1C[C@H]2c3cc(NC(=O)Nc4ccc(OC)cc4)ccc3O[C@H]2[C@H](CO)O1 | 2.3 | 0.7 | -2.5 | 23.0* | -3.5
COC(=O)c1ccc2nc(-c3ccc(C)cc3)c(Cc3ccc(C)cc3)n2c1 | -1.7 | -3.2 | x | -3.3 | x
CCOC(=O)c1cnc(SC)nc1Oc1cccc(NS(=O)(=O)c2ccc(C)cc2)c1 | x | x | 6.6 | x | 90.3*
COc1ccc(OC(=O)N(C)C[C@@H]2OCc3ccccc3-c3ccccc3C(=O)N([C@@H](C)CO)C[C@H]2C)cc1 | 9.9 | -3.8 | -10.2 | u | x
COc1ccccc1C#Cc1ccc2c(c1)[C@@H]1[C@@H](CCN1C(=O)c1ccccc1)[C@@H](CO)N2 | -4.4 | 6.3 | 1.7 | -5.2 | 11.1
CC(C)CC(C(=O)Nc1cccc(O)c1)N1C(=O)c2ccccc2C1=O (centres undefined) | -2.8 | -2.7 | x | -2.2 | 15.2
CCN(CC)CCOc1c(C)cccc1Cl | -1.4 | 7.3 | -1.3 | 1.8 | 0.8
C[C@H]1CN([C@@H](C)CO)S(=O)(=O)c2ccc(C#CC3CCCC3)cc2O[C@H]1CN(C)C(=O)Cc1ccccc1 | 1.1 | 16.8* | -22.8 | -1.6 | 22.8
CO[C@@H]1CN(C)C(=O)c2ccc(NC(=O)c3cccc(F)c3)cc2OC[C@H](C)N(C(C)=O)C[C@H]1C | 19.7 | 1.0 | -0.3 | 2.3 | 7.9
CCC(=O)N1CCCCN2[C@H](CO)[C@@H](c3ccc(-c4cccc(C#N)c4)cc3)[C@@H]2C1 | -3.0 | -1.0 | -3.9 | 11.7 | -2.6
